Assay results: PMC3483595 (ChemMedChem, 2012)
Converted amounts (≈) assume the structure as drawn. “And” between values parts separate entries of the source, which are not always exact repeats. Equal values may be shown once. Read-outs that look alike come from different tables or passages of the source.

Key:
E. coli MC4100 = test: Plate assay of bacterial growth; assay type: cell-based; details: wild-type, overnight incubation
Outline: (§1)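 Exponential-phase cells (OD600 0.5) were mixed into LB with 0.2% glucose and 0.75% soft agar and poured as a lawn. Test compound (1 µL; water- or DMSO-dissolved) was spotted on the set surface and plates were incubated overnight at 37°C. The MIC was the concentration giving a clear growth-inhibition zone relative to the surrounding lawn.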

B. subtilis 168 [1] = test: Plate assay of bacterial growth; assay type: cell-based; details: for MIC, B. subtilis 168: plate assay, overnight incubation
Outline: as §1

EcSecA membrane ATPase = EcSecA membrane ATPase (Escherichia coli, UniProt P10408); test: Membrane ATPase assay of SecA with urea-washed BA13 membrane; assay type: biochemical; details: read-out: IC50, EcSecA membrane ATPase
Outline: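 Purified full-length E. coli SecA (1.5 µg per 50 µL) was combined with 3 µg urea-washed membrane from E. coli BA13 (MC4100 secA13(am) supF(ts)). Phosphate was read at 660 nm and expressed as % of the no-inhibitor control; at least triplicate.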

SecA ATPase = test: Kinetic experiments versus ATP; assay type: biochemical; details: low ATP concentrations, data not shown
[2] = biological target: T1, EcSecA translocation ATPase (Escherichia coli, UniProt P10408); test: Translocation ATPase assay of SecA with membrane and proOmpA; assay type: biochemical; details: read-out: IC50, EcSecA translocation ATPase
Outline: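 Purified full-length E. coli SecA (1.5 µg per 50 µL) was combined with 3 µg urea-washed BA13 membrane plus 1 µg purified proOmpA precursor. Reaction: 1.2 mM ATP, ovalbumin, Tris-HCl pH 7.6, KCl, NH4Cl, Mg(OAc)2, DTT, 40°C within the linear range. Released phosphate was read at 660 nm and expressed as % remaining activity versus control; at least triplicate.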

[3] = test system: SecA-dependent protein translocation; test: SecA-dependent in vitro translocation of proOmpA into membrane vesicles; assay type: biochemical, E. coli; details: read-out: IC50, in vitro translocation of proOmpA into membrane vesicles; 35S-labeled proOmpA
F1F0-ATPase = F1F0-ATPase (Escherichia coli, UniProt P0ABB0+P0ABB4); test: F1F0-proton ATPase activity assay; assay type: biochemical; details: read-out: IC50, F1F0-ATPase; E. coli F1F0-proton ATPase in liposomes
Outline: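 F1F0-ATPase from E. coli KY7485 membranes was partially purified by sucrose gradient and reconstituted into liposomes by dialysis. Released phosphate was read photometrically at 660 nm. Activity was expressed as % of the no-inhibitor control; at least triplicate.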

E. coli NR698 [4] = test: Plate assay of bacterial growth; assay type: cell-based; details: for MIC, E. coli NR698: plate assay, leaky mutant, overnight incubation
BsSecA intrinsic ATPase = BsSecA intrinsic ATPase (Bacillus subtilis, UniProt P28366); test: Intrinsic ATPase assay of full-length BsSecA; assay type: biochemical; details: read-out: IC50, BsSecA intrinsic ATPase; full-length B. subtilis SecA
Outline: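 Full-length B. subtilis SecA was overexpressed from pT7div and purified, then used at 1.5 µg per 50 µL reaction in solution without membranes. Phosphate release was read at 660 nm and expressed as % remaining activity versus control; at least triplicate.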

EcN68 SecA ATPase = EcN68 SecA ATPase (Escherichia coli, UniProt P10408); test: biochemical; assay type: biochemical
E. coli NR698 [5] = test: Liquid culture growth assay; assay type: cell-based; details: 50 µM, data not shown
E. coli NR698 [6] = test: Bactericidal effect assay; assay type: cell-based; details: 100 µM, one-hour treatment, exponential-phase cells
B. subtilis 168 [7] = test: Bactericidal effect assay; assay type: cell-based; details: 100 µM, one-hour treatment, exponential-phase cells
Outline: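 Exponential-phase cultures (OD600 0.5) in LB with 0.2% glucose were exposed to test compound, with water as the control, for 1 h at 37°C. Cultures were serially diluted and spread on LB plates. Surviving CFU were counted after overnight growth at 37°C, and the effect was expressed as the drop in log CFU. At least triplicate; standard error of the mean.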

[8] = biological target: T1, EcSecA translocation ATPase; details: read-out: IC50, translocation ATPase of SecA; cited from earlier work
[9] = test system: SecA-dependent protein translocation; details: read-out: IC50, in vitro protein translocation; cited from earlier work
[10] = cited from earlier work

T1 sequence (P10408 whole entry): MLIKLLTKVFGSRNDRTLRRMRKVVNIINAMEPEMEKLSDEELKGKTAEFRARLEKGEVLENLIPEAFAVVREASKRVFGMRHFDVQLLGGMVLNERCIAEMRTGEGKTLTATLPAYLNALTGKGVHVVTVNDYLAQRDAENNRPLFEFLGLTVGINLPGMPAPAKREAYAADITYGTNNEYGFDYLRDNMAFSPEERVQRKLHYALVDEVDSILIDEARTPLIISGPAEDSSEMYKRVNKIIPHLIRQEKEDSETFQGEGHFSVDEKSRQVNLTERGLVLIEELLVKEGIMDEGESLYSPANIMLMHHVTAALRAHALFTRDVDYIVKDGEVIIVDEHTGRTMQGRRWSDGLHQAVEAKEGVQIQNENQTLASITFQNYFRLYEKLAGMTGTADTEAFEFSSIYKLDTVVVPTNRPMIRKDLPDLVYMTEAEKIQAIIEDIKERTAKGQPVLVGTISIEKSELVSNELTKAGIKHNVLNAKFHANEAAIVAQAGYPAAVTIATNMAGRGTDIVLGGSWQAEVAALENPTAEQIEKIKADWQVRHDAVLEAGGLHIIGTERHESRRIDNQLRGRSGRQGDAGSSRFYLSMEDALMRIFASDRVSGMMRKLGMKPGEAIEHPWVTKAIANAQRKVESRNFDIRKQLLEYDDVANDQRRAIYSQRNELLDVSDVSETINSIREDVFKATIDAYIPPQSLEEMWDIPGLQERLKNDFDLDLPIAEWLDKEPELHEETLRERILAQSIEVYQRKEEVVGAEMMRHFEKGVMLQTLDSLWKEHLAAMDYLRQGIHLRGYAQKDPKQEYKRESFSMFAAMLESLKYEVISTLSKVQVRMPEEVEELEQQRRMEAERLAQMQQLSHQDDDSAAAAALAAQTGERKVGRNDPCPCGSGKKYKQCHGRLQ
Chain of EcN68 SecA ATPase (P10408 1-610): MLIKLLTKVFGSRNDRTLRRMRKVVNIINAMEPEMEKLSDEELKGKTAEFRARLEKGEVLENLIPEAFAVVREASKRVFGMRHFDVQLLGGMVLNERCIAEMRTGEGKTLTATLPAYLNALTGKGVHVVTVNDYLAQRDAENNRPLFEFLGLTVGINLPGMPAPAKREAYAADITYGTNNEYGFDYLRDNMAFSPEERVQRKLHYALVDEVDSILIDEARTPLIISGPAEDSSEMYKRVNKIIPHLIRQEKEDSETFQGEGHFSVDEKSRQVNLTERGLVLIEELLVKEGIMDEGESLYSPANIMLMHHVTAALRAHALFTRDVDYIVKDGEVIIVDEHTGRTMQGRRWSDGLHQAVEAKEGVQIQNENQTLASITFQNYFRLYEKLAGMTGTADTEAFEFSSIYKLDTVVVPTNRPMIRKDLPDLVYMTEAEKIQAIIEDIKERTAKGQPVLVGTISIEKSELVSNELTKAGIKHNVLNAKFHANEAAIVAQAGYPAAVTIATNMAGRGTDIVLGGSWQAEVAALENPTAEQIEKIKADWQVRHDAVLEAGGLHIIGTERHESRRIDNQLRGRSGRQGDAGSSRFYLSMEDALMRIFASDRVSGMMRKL
Chain of BsSecA intrinsic ATPase (P28366 whole entry): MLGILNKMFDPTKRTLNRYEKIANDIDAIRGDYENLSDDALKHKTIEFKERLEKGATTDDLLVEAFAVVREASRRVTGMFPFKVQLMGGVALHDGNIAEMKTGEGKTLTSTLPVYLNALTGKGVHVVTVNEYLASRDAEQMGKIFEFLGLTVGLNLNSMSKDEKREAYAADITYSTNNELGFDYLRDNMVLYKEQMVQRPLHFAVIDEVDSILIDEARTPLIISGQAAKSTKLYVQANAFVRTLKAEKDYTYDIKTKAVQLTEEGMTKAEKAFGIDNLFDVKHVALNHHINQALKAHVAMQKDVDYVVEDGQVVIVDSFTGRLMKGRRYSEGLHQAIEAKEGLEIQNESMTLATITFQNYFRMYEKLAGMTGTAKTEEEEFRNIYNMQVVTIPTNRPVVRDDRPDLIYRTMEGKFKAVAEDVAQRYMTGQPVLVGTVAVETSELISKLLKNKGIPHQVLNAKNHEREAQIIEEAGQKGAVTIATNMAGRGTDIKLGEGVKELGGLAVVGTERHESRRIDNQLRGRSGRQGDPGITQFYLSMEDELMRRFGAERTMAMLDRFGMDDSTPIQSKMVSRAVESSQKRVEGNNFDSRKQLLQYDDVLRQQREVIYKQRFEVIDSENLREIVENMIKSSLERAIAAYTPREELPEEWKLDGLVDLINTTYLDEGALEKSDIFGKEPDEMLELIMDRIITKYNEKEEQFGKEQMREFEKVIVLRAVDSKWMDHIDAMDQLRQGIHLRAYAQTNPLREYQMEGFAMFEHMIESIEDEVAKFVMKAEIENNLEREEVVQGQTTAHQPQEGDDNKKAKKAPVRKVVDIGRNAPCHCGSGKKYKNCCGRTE
Chain of EcSecA membrane ATPase (P10408 whole entry): as the sequence (P10408 whole entry) above

O=C([O-])c1ccccc1-c1c2ccc(=O)c(I)c-2oc2c(I)c([O-])ccc12.[Na+].[Na+] [DI, Diiodofluorescein]
MIC, E. coli MC4100 (E. coli MC4100): >3000 µM | MIC, B. subtilis 168 (B. subtilis 168 [1]): 1000 µM

O.O=C([O-])c1ccccc1-c1c2cc(I)c(=O)c(I)c-2oc2c(I)c([O-])c(I)cc12.[Na+].[Na+] [EB, Erythrosin B]
IC50 (EcSecA membrane ATPase): 12 µM | Mode of inhibition against ATP (SecA ATPase): competitive inhibitors against ATP | IC50 [2]: 10 µM | MIC, E. coli MC4100 (E. coli MC4100): >10000 µM | MIC, B. subtilis 168 (B. subtilis 168 [1]): 250 to 500 µM | IC50 [3]: 4 µM | IC50 (F1F0-ATPase): ~30 µM | MIC, E. coli NR698 (E. coli NR698 [4]): 250 to 500 µM | IC50 (BsSecA intrinsic ATPase): 70 µM

O=C1OC2(c3ccccc31)c1cc(Br)c(O)c(Br)c1Oc1c2cc(Br)c(O)c1Br [EY, Eosin Y]
IC50 (EcN68 SecA ATPase): 25 µM | MIC (B. subtilis 168 [1]; Bacillus subtilis, 168, read-out: MIC, B. subtilis 168): 2500 µM (≈ 1620 µg/mL) | MIC (E. coli NR698 [4]; Escherichia coli, NR698, read-out: MIC, E. coli NR698): 1000 to 2500 µM (≈ 648 to 1620 µg/mL)

O=C1OC2(c3cc(I)c(O)c(I)c3Oc3c2cc(I)c(O)c3I)c2c(Cl)c(Cl)c(Cl)c(Cl)c21 [RB, Rose Bengal]
Mode of inhibition against ATP (SecA ATPase): competitive inhibitors against ATP | Inhibition of growth in liquid culture (E. coli NR698 [5]): completely inhibits | MIC, E. coli MC4100 (E. coli MC4100): >1000 µM | MIC, B. subtilis 168 (B. subtilis 168 [1]): 3.1 µM (≈ 3.02 µg/mL) | IC50 [3]: 0.25 µM and ~0.25 µM | Decrease of cell survival (CFU) (E. coli NR698 [6]): about 10 log units | IC50 (F1F0-ATPase): ~10 µM | Decrease of cell survival (CFU) (B. subtilis 168 [7]): ~8 log units | MIC, E. coli NR698 (E. coli NR698 [4]): 3.1 µM (≈ 3.02 µg/mL) | IC50 (BsSecA intrinsic ATPase): 7 µM

[N-]=[N+]=[N-].[Na+] [Sodium azide]
Inhibition of the intrinsic ATPase of SecA (EcN68 SecA ATPase; at concentrations as high as 10 mM, cf. Table 1 EcN68): not inhibited | IC50 [8]: 5000 µM | IC50 [9]: 600 µM

C/C=C/[C@H]1C(C)=C[C@H]2C[C@H](C)[C@H](O)C[C@H]2[C@]1(C)/C=C(C)/C=C/C(=O)O [pannomycin]
MIC, antibacterial activity [10]: mM range

Dinitrofluorescein [DN]
MIC, B. subtilis 168 (B. subtilis 168 [1]): 10000 µM | MIC, E. coli NR698 (E. coli NR698 [4]): 10000 to 20000 µM
